Data reported in publication PMC6361670 (Small (Weinheim an der Bergstrasse, Germany), 2018).

Experiments:
[1] = system: E/P-selectin on activated HUVECs; assay: Competitive inhibition of FITC-labeled QA-NP binding to activated HUVECs; assay type: cell-based, human; conditions: 30 min pre-incubation; flow cytometry
Outline: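 HUVECs (passage 4, EGM-2, on rat-tail collagen I) were activated with 10 ng/mL TNF-α for 4 h. Free ligand, anti-E-selectin or anti-P-selectin antibody, or unlabeled nanoparticles were pre-incubated for 30 min. FITC-labeled particles (0.2 mg/mL) were then added for 2 h at 37 °C. Cells were washed twice with PBS, trypsinized, resuspended in cold PBS, and read for FL-1 fluorescence (488/525 nm).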

HUVECs = assay: Cytotoxicity of QA-NH2 on HUVECs; assay type: cell-based, human; conditions: 1 nM to 1 mM, 24 h, MTT
Outline: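 HUVECs were seeded at 10,000 cells per well on rat-tail collagen I; one group was pre-activated with 10 ng/mL TNF-α for 4 h. Test compound was added at 1 nM to 1 mM for 24 h. MTT (75 μg) was then added for 4 h, formazan was dissolved in 50% DMF/20% SDS at pH 5, and absorbance was read at 562 nm.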

[2] = system: subcutaneous MDA-MB-231 tumor xenografts; assay: Whole body and ex vivo fluorescence imaging of NP distribution; assay type: in vivo, female athymic nude mice; conditions: ICG-labeled, tail vein, imaged over 24 h

Row | Compound | QA-NP binding to activated HUVECs after pre-treatment with competitor [1] | effect on HUVEC proliferation (HUVECs) | tumor fluorescence in whole body imaging [2]
1 | Nc1cc(NC(=O)[C@]2(O)C[C@@H](O)[C@@H](O)[C@H](O)C2)cc(C(=O)O)c1 [QA-NH2, 3-amino-5-((1S,3R,4S,5R)-1,3,4,5-tetrahydroxycyclohexane-1-carboxamido)benzoic acid] | reduced | no adverse effects | –
2 | CC1(C)C(/C=C/C=C/C=C/C=C2\N(CCCCS(=O)(=O)O)c3ccc4ccccc4c3C2(C)C)=[N+](CCCCS(=O)(=O)[O-])c2ccc3ccccc3c21 [free ICG, indocyanine green] | – | – | did not show fluorescence in tumors at all time points
